What was measured:
P. falciparum Dd2 strain = assay: P. falciparum Dd2 growth inhibition; type: cell-based; details: Plasmodium falciparum, DD2, read-out: EC50 growth Dd2
pfNDH2 = pfNDH2 (Plasmodium falciparum, UniProt Q8I302); assay: pfNDH2 enzyme activity assay; type: biochemical
pfDHOD = target: T1, pfDHOD (Plasmodium falciparum, UniProt Q08210); assay: pfDHOD chromogen; type: biochemical
T1 sequence (Q08210 24-569): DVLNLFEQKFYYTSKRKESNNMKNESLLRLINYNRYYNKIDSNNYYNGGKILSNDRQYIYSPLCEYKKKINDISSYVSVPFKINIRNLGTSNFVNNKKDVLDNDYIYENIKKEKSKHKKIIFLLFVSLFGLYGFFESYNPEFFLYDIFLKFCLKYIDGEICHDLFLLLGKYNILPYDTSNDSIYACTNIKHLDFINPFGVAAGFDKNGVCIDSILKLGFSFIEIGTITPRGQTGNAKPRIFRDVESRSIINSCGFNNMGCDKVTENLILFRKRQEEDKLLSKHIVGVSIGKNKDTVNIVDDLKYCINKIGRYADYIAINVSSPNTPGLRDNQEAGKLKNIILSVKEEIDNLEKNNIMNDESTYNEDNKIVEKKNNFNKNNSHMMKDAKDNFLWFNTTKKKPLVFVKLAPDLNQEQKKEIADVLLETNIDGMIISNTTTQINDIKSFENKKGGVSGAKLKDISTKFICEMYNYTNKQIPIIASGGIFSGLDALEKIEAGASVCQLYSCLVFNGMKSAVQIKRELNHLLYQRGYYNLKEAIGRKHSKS
Procedure, shortened: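 DCIP reduction assay in 384-well format. Test compound in serial dilution; reaction started by adding pfDHOD and run for 10 min at 25 °C. Read-out A600.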

P. falciparum 3D7 strain = assay: P. falciparum 3D7 growth inhibition; type: cell-based; details: Plasmodium falciparum, 3D7, read-out: EC50 growth 3D7
[1] = tested on: Dd2-scDHOD parasite strain; assay: Transgenic Dd2-scDHOD growth inhibition; type: cell-based; details: Plasmodium falciparum, DD2, read-out: EC50 growth Dd2-scDHOD
liver stage P. berghei = assay: P. berghei liver stage assay in HepG2 cells; type: cell-based; details: Plasmodium berghei, HepG2, 45 h, read-out: IC50 liver stage P. berghei
Procedure, shortened: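 Luciferase-expressing P. berghei ANKA sporozoites (4,000, from mosquito salivary glands) infect 12,000 HepG2 cells with or without test compound; final DMSO 0.3%. Parasite growth is read by luciferase luminescence 45 h post-infection. Results are mean ± SD, and experiments were repeated 2-3 times.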

hsCYT bc1 = hsCYT bc1 (Homo sapiens, UniProt P00156); assay: Cytochrome c reductase activity, human; type: biochemical
Procedure, shortened: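 Mitochondria from HEK293 cells pelleted at 400 g for 10 min, disrupted by N2 cavitation, then debris spin, 10,000 g pellet and 1–2 M sucrose gradient. Mitochondria (40 ug/ml) in 250 mM sucrose, 50 mM KH2PO4, 0.2 mM EDTA, 1 mM NaN3, 2.5 mM KCN with 50 uM cytochrome c. Started with 25 uM decylubiquinol; cytochrome c reduction read at 550 nm over the first 60 s.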

O=C1C(O)=C([C@H]2CC[C@H](c3ccc(Cl)cc3)CC2)C(=O)c2ccccc21 [atovaquone]
EC50 (P. falciparum Dd2 strain): 1 nM | IC50 (pfNDH2): > 20 µM | IC50 (pfDHOD): > 20 µM | EC50 (P. falciparum 3D7 strain): 1 nM | EC50 [1]: > 5 µM | IC50 (liver stage P. berghei): 0.3 nM | IC50 (hsCYT bc1): 350 ± 12 nM

— PMC3474356 (Chemistry & biology, 2011)
